ChEMBL document CHEMBL1156561, “Discovery of piperidine carboxamide TRPV1 antagonists” (Bioorg Med Chem Lett, 2008)
Calls of active or inactive are those of the source. No cut-off for these calls is given here.

Tests used:
[1] = biological target: T1, Transient receptor potential cation channel subfamily V member 1 (Homo sapiens, UniProt Q8NER1); experiment: Displacement of [3H]RTX from human TRPV1 receptor expressed in HEK293 cell membrane; type: cell membranes
[2] = biological target: T1, Transient receptor potential cation channel subfamily V member 1; experiment: Antagonist activity at human TRPV1 receptor assessed as inhibition of capsaicin-induced calcium flux by FLIPR; type: functional
Procedure, shortened: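 Capsaicin-evoked Ca2+ flux in cells expressing TRPV1, read on a FLIPR with a Ca2+-sensitive fluorescent dye. Antagonism was taken as inhibition of the capsaicin response.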

[3] = Metabolic stability in rat liver microsomes assessed as half life; type: ADME, Microsome
[4] = Metabolic stability in human liver microsomes assessed as half life; type: ADME, Microsome
[5] = biological target: T1, Transient receptor potential cation channel subfamily V member 1; experiment: Antagonist activity at human TRPV1 receptor assessed as inhibition of capsaicin-induced calcium flux at 1 uM by FLIPR; type: functional
[6] = Apparent permeability from apical to basolateral side of human Caco-2 cells; type: ADME, cell-based
[7] = biological target: Cytochrome P450 2D6 (Homo sapiens, UniProt P10635); experiment: Inhibition of recombinant CYP2D6; type: ADME
[8] = system: Caco-2; experiment: Ratio of permeability from basolateral to apical over apical to basolateral side of human Caco-2 cells
[9] = biological target: Cytochrome P450 3A4 (Homo sapiens, UniProt P08684); experiment: Inhibition of recombinant CYP3A4; type: ADME
Chain of Cytochrome P450 3A4 (P08684 whole entry): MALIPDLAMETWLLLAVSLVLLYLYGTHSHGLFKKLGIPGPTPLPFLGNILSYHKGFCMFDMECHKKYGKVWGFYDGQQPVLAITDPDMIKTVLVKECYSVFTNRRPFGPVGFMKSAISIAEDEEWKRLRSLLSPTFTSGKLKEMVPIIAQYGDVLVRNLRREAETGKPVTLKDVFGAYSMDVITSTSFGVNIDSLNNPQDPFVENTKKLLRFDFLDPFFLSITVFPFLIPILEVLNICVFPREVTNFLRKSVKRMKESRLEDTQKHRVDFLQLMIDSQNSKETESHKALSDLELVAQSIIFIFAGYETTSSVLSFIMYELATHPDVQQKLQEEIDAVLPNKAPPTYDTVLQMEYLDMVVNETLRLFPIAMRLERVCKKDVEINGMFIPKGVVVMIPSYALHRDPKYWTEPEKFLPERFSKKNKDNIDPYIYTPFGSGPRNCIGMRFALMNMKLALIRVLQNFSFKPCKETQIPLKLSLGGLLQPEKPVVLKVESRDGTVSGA

T1 sequence (Q8NER1 whole entry): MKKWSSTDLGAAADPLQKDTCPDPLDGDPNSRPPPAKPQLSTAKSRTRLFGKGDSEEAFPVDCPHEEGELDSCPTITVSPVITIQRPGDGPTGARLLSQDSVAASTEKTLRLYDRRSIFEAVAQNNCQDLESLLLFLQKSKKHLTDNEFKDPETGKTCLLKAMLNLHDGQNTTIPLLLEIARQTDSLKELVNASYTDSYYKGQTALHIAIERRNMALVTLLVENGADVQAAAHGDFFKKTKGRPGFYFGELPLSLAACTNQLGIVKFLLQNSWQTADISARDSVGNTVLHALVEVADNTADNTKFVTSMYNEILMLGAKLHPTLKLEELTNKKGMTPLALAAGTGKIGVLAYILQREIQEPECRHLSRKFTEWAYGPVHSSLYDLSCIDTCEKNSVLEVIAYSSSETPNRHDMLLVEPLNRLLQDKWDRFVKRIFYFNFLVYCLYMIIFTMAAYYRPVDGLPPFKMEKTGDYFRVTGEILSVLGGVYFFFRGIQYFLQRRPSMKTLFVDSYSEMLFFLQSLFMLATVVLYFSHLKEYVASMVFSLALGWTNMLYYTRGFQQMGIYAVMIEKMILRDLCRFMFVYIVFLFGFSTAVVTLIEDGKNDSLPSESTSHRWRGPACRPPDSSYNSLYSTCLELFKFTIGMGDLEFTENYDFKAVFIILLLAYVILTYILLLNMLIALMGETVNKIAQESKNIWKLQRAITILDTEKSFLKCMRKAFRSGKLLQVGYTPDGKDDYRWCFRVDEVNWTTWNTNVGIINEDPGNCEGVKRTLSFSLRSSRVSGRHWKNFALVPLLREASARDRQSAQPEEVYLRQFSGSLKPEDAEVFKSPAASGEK
Chain of Cytochrome P450 2D6 (P10635 whole entry): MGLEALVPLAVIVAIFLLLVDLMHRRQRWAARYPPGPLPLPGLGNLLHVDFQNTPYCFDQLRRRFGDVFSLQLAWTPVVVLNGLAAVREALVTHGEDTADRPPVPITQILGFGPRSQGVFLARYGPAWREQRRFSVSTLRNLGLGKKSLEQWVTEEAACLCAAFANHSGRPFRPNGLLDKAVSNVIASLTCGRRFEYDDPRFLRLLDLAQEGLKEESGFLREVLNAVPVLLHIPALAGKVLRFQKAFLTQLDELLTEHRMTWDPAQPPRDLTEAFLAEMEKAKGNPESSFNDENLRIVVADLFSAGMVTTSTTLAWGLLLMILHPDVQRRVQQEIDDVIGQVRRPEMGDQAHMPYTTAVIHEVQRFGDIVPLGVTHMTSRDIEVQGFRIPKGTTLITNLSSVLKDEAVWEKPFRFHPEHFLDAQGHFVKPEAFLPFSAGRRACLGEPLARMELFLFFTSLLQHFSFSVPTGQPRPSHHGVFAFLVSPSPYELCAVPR

Compound `Cc1c(Cl)cccc1N1CCC(C(=O)Nc2ccc3c(c2)NC(=O)CO3)CC1` has a Ki [1] of 100 nM.
For `O=C1COc2c(cccc2NC(=O)C2CCN(c3cc(F)c(F)c(F)c3)CC2)N1`, the Activity [2] was “inactive”.
Compound `COC(=O)CC1Oc2ccc(NC(=O)C3CCN(c4cc(F)c(F)c(F)c4)CC3)cc2NC1=O` (stereo not drawn) has an IC50 [2] of 890 nM.
For `CC(C)c1ccccc1N1CCC(C(=O)Nc2ccc3c(c2)NC(=O)CO3)CC1`, the half-life [3] was 9 min and the half-life [4] was 11.4 min.
In the case of `O=C1COc2cc(NC(=O)C3CCN(c4cc(F)c(F)c(F)c4)CC3)ccc2N1`, the inhibition [5] is reported as 55%.
With `CCOC(=O)C1Oc2ccc(NC(=O)C3CCN(c4cc(F)c(F)c(F)c4)CC3)cc2NC1=O` (stereo not drawn) the Activity [2] was “inactive”.
In the case of `CC(=O)N1CCc2cc(NC(=O)C3CCN(c4cccc(C(F)(F)F)c4)CC3)ccc21`, the IC50 [2] is reported as over 9000 nM.
With `O=C1COc2ccc(NC(=O)C3CCN(c4ccc(F)c(F)c4)CC3)cc2N1` the half-life [3] was 15.5 min and the half-life [4] was 44.3 min.
For `O=C(Nc1ccc2c(c1)NC(=O)C(CCO)O2)C1CCN(c2cc(F)c(F)c(F)c2)CC1` (stereo not drawn), the half-life [3] was 79 min, the half-life [4] was 55 min and the Papp A→B [6] was 1.5 ×10⁻⁶ cm/s. The IC50 [7] was over 10000 nM, the Ratio [8] was 10.6 and the IC50 [9] was 3700 nM. It also gave an IC50 [2] of 5 nM.
`O=C1COc2ccc(NC(=O)C3CCN(c4cc(F)cc(F)c4)CC3)cc2N1` showed a half-life [3] of 19.4 min and a half-life [4] of 81.7 min.
Compound `O=C1COc2ccc(NC(=O)C3CCN(c4cccc(Cl)c4)CC3)cc2N1` has a half-life [3] of 4.4 min, a half-life [4] of 27.7 min and a Ki [1] of 97 nM.
With `O=C(Nc1ccc2cc[nH]c2c1)C1CCN(c2cccc(C(F)(F)F)c2)CC1` the IC50 [2] was over 9000 nM.
With `O=C(Nc1ccc2c(c1)NC(=O)C(C(=O)O)O2)C1CCN(c2cc(F)c(F)c(F)c2)CC1` (stereo not drawn) the Activity [2] was “inactive”.
For `O=C1COc2ccc(NC(=O)C3CCN(c4cc(F)c(F)c(F)c4)CC3)cc2N1`, the half-life [3] was 63.8 min, the half-life [4] was 58.9 min and the Ki [1] was 49 nM. The IC50 [2] was 59 nM.
`O=C1COc2ccc(NC(=O)C3CCN(c4ccccc4C(F)(F)F)CC3)cc2N1` showed a Ki [1] of 68 nM.
Work on `Cc1cccc(N2CCC(C(=O)Nc3ccc4c(c3)NC(=O)CO4)CC2)c1C` yielded a half-life [3] of 6.5 min, a half-life [4] of over 60 min and a Ki [1] of 28 nM.
`O=C(O)CC1Oc2ccc(NC(=O)C3CCN(c4cc(F)c(F)c(F)c4)CC3)cc2NC1=O` (stereo not drawn) gave an inhibition [5] of 5%.
`O=C1COc2ccc(NC(=O)C3CCN(c4cccc(F)c4Br)CC3)cc2N1` showed a half-life [3] of 7.2 min, a half-life [4] of 15.6 min and a Ki [1] of 81 nM.
Work on `O=C1COc2ccc(NC(=O)C3CCN(c4cccc(C(F)(F)F)c4)CC3)cc2N1` yielded a half-life [3] of 2.8 min, a half-life [4] of 17.3 min and an IC50 [2] of 180 nM.
In the case of `CC1(C(=O)O)Oc2ccc(NC(=O)C3CCN(c4cc(F)c(F)c(F)c4)CC3)cc2NC1=O` (stereo not drawn), the Activity [2] is reported as “inactive”.
`O=C1COc2cccc(NC(=O)C3CCN(c4cc(F)c(F)c(F)c4)CC3)c2N1` gave an inhibition [5] of 9%.
In the case of `CC(C)(C)c1ccc(N2CCC(C(=O)Nc3ccc4c(c3)NC(=O)CO4)CC2)cc1`, the Ki [1] is reported as 142 nM.
With `CN1C(=O)COc2ccc(NC(=O)C3CCN(c4cc(F)c(F)c(F)c4)CC3)cc21` the Activity [2] was “inactive”.
